Data reported in the EternaBench riboswitch data.

Test system: MS2 coat protein
Assay: apparent Kd, MS2 coat protein; higher = weaker binding; RNA-MaP array; FMN 200 µM where present
Procedure, shortened: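 The titrant was SNAP-549-labelled MS2 coat protein, run from 0.7 or 1.5 nM in doubling steps to 3 µM. It was applied to designs transcribed by stalled E. coli RNA polymerase on Illumina sequencing-chip clusters, without ligand first and then with constant ligand, in 100 mM Tris-HCl pH 7.5, 80 mM KCl, 4 mM MgCl2, BSA, DTT, yeast tRNA and Tween-20. The apparent Kd is the median of filtered per-cluster binding-curve fits, with green signal normalised to red-channel RNA signal and control-cluster median Fmax.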

[1] = designed as: OFF switch for flavin mononucleotide, no ligand
[2] = ligand present: flavin mononucleotide, designed as: OFF switch for flavin mononucleotide
[3] = designed as: ON switch for flavin mononucleotide, no ligand
[4] = ligand present: flavin mononucleotide, designed as: ON switch for flavin mononucleotide

Sequence | apparent Kd [1] [nM] | apparent Kd [2] [nM] | apparent Kd [3] [nM] | apparent Kd [4] [nM]
ACGCCUCCUGUUAGGAUAUGCAUCGGGCUUCCGCAGCAGAAGGAACAUGAGGAUCACCCAUGUCAAAUAAAAUC | 15.3 | 94.4 | – | –
ACGGAACAUGAGGAUCACCCAUGUAUCCGAAAUAUGGACUCACAGGAUAUCCAGAGUUGCCAAUCGGAGAAGGGUGACUCCAGA | – | – | 12.8 | 9.91
ACGGCAAUCAGAGGAUAUGGUUACAUGAGGAUCACCCAUGUCAAGGGUCUAAUUAGGUAUAACUACCAGAAGGCUGAAGGCCUA | 56.1 | 94.8 | – | –
ACGGUCUUGUCAGGAUAUACAUGAGGAUCACCCAUGUAAUGCGGGUAGGAUAACAAGUCACUUAGGUAGAAGGGACAAGGGACU | 22.1 | 54.6 | – | –
ACGGUGGUCACAGGAUAUCCGGCCCGCGGGCCUGGAGAAGGGUGACUCAGAACCACAUGAGGAUCACCCAUGUGCCUUGCCGUA | – | – | 250 | 48.7
ACGUAUCAUGUAGGAUAUGACCCAGGAAAUUGGUCAGAAGGACAUGAGGAUCACCCAUGUAGAGUAUGUUAGGAUGACGUAUGC | 115 | 165 | – | –
ACGUGACGGUUCGCGAGUGGACGGAGAAGGCAGACAUGAGGAUCACCCAUGUGAGCCUGCUAUUCUGAGGAUAUCCGUUCGCAC | 25.7 | 130 | – | –
ACGUGUCGUGUAGGAUAUGACACAGGAAACUGGUCAGAAGGACAUGAGGAUCACCCAUGUAGAGUGUGUAAGGAUGACGUAUGC | 52 | 199 | – | –
ACGUUAAAAGGAUAUACAUGAGGAUCACCCAUGUUGUUCGAACUGGUAAACCCUCUAUGUAGAAGGUUUGGCAC | 23.5 | 50.1 | – | –
ACUAAAGAAGGAUAUACUAACGAACCUCAAACAUAGAUAAAACAUGAGGAUCACCCAUGUAGAAGGUCUAGACU | 31.7 | 39.6 | – | –
ACUACUUAGUGAGGAUAUACAUAAUUUAUAACUGUAGAAGGCACAAACCUCAAUACAUGAGGAUCACCCAUGUUUUAUAUCUAU | 32.7 | 46.4 | – | –
ACUAGAUGAGGAUAUGCAUAUUUUCGUGUUCUUCUAGAUUAACAUGAGGAUCACCCAUGUAGAAGGCGUCAUUU | 15.7 | 18.4 | – | –
ACUAGAUGAGGAUAUGCAUAUUUUCGUGUUCUUCUAGGUUAACAUGAGGAUCACCCAUGUAGAAGGCGUCUAUA | 19.7 | 35 | – | –
ACUAUACGAGGAUAUACUGUCGGGCCUCGGACAUAAAUAAGACAUGAGGAUCACCCAUGUAGAAGGCGUUUACU | 25.6 | 46 | – | –
ACUCUGCGAGGAUAUACAUGAGGAUCACCCAUGUGCGAGUUACUUGUGAGGUCGGUUGGUAGAAGGCGCGGAGA | 99.4 | 134 | – | –
ACUGCUCGAGGAUAUACAUGAGGAUCACCCAUGUAACCCAGAAGCACGGCCUCAGGAUGUAGAAGGCGACGCAA | 13.1 | 13.2 | – | –
ACUGGCUUGCAGAAGGGUGACAUGAGGAUCACCCAUGUAGCGGGCCGGCGUAAAGUCAGCGCGCCACAGGAUAUGCAGGCCUCG | – | – | 74 | 45.2
ACUGUCCGAGAGAAGGGAACAUGAGGAUCACCCAUGUUACCUCACCUGGUGACGGAACUCCAAGUUCAGGAUAUCUCGGGCGGC | 5.14 | 7.59 | – | –
ACUUACUGAGGAUAUACAUAGAUUUACAUGAGGAUCACCCAUGUUCCUCUAUGUAUAAAUGUAGAAGGCAGAAGAA | 16.6 | 59.1 | – | –
ACUUGUUACUUAAUCAUUGAUUUGUAGGAUAUACGUACAUGAGGAUCACCCAUGUUACAUGGUAUGUAGAAGGACAUCUAAUUU | 11 | 11.2 | – | –
ACUUGUUAGUAGAAGGUAGUUAUUAUAUUAAUCAUGUAUACAUGAGGAUCACCCAUGUUGAUUUCUAAGGAUAUACAUCGAUAG | 81.4 | 59 | – | –
ACUUUACGAGGAUAUACUGUCGGGCCUCGGGCAUACAUGCGACAUGAGGAUCACCCAUGUAGAAGGCGUUUACU | 29.5 | 92 | – | –
ACUUUACGAGGAUAUACUGUCGGGCCUCGGGCGUCCAUGCGACAUGAGGAUCACCCAUGUAGAAGGCGUUUACU | 25.1 | 51.5 | – | –
AGAAACUACGAGAAGGACAUGAGGAUCACCCAUGUAACCACUAUGUGGAAUGUAGGAUAUCGUAGUUUCAGGAUCGUGAGAUCA | 6.17 | 9.84 | – | –
AGAAACUACGAGAAGGACAUGUAAAAUGCCGCAAACAUGAGGAUCACCCAUGUAGGAUAUCGUAGUUUCAGGAUCGUGAGAUCA | 6.59 | 18.1 | – | –
AGAAAGUCAGGAUAUCAGAAACUAGUCGAAACGACUAGAAAUGAGAAGGGACAUGAGGAUCACCCAUGUAAGAA | 29.7 | 43.4 | – | –
AGAAAGUGAGGAUAUACGAAACCAGCCUAAAUGGCUGGAAAGUAGAAGGCACAUGAGGAUCACCCAUGUAAAGA | 24.4 | 31.6 | – | –
AGAAAUUCAGGAUAUACAUGAGGAUCACCCAUGUUUGGCAGAGGCGCCGAGAUCCCACGUAGAAGGGAAAAGAC | 37.1 | 79.9 | – | –

Sequence | apparent Kd [1] [nM] | apparent Kd [2] [nM] | apparent Kd [3] [nM] | apparent Kd [4] [nM]
AGAAUGGGCGAGAAGGGAGUACAUGAGGAUCACCCAUGUGGUUCAUGGUGCUCAGGAUAUCGAUAGACCAGGGAGCGUCUCUGA | 30 | 148 | – | –
AGAAUUGUAGGAUAUACAUGAGGAUCACCCAUGUGGGAGGUGGAGCAUACAAGACGAGGUAGAAGGACAACGAC | 92.3 | 91.9 | – | –
AGACUGAAGCAAGGAUAUUGUAAGGUUAAUGUACAAGAAGGUGCUGUUUAUGUCUCUUAACAUGAGGAUCACCCAUGUUUUGAA | – | – | 19.1 | 19.2
AGACUGAAGCAAGGAUAUUGUAAGGUUAAUGUACAAGAAGGUGCUGUUUAUGUCUCUUAACAUGAGGAUCACCCAUGUUUUGGU | – | – | 23.9 | 19.9
AGAUAACAUGUAGGAUAUCGAGGCCUGAGGCCUCGAGAAGGACAUGAGGAUCACCCAUGUAGUUGUACCAUGGAAUCACGCACU | 340 | 645 | – | –
AGAUAGAUAGCGAUAUGAUCGAGAGAUCAUGUCGCUAAAUUUAGAAGGACAUGAGGAUCACCCAUGUAGGAUAUGGGUAUAGAA | – | – | 404 | 149
AGAUCUCAAUAAGAUCCAAUACGAACAUGAGGAUCACCCAUGUAGGAUAUGCUAGAAGUAGAGUAGCAGAAGGACAAGUACCUU | 18.4 | 15.7 | – | –
AGAUGACAAAGUCAUCUCGCUUUGACAUGAGGAUCACCCAUGUAGGAUAUAUUACUCAAAGAGUAAUAGAAGGACAUGUGUCUU | 37.2 | 104 | – | –
AGAUGGUAGAUAGGAUAUCAUGUGCUGACAUGAGGAUCACCCAUGUAGGGACGUCAGUCCAAUUAUGAGAAGGAUCUACCAUCU | – | – | 61 | 39.3
AGAUGGUGAUGUUAUCUUCGUCGGACAUGAGGAUCACCCAUGUAGGAUAUGCUACUCAAAGAGUAGCAGAAGGACAUGUAUCUU | 119 | 896 | – | –
AGAUUUAAUACAGGAUAUGUUAGUAUACAGUUGAUUGGUUAUUACAUUAUGACAGAAGGGUAGAACAUGAGGAUCACCCAUGUA | – | – | 241 | 115
AGAUUUGUACAUGAGGAUCACCCAUGUUAAUAGGUGGUAGUCAGAAGGCAUUGAUAGAGUUUUAAUGAGGAUAUGAAUAUACAG | – | – | 267 | 126
AGCAAAAUAAGCAAGGAUAUGUAAUUUGGCACAUGAGGAUCACCCAUGUCAAUCCAUUUUUUUGAACAGAAGGUGCAUUUUUUUU | – | – | 38.2 | 32.1
AGCAGACGAGGAUAUAGAUUUAAGUACAUGAGGAUCACCCAUGUACACAUGUAUUUAGAUUUAGAAGGCGUCUGCU | 666 | 664 | – | –
AGCAGUACAGGAUAUACAUGAGGAUCACCCAUGUGAAAAUUAAGUGGCGUACCACAAAGUAGAAGGGUACUGCA | 32 | 117 | – | –
AGCAUGUAAGGAUAUGCAACACGACGUUCAAUCGUCGUGCCGCAGAAGGUACAUGAGGAUCACCCAUGUGCUCC | 104 | 129 | – | –
AGCAUGUAAGGAUAUGCAAGUGGUACGGAUAGUACCAUAAAGCAGAAGGUACAUGAGGAUCACCCAUGUGCUCC | 36.3 | 66.7 | – | –
AGCAUUGCUUAGAAGGGAAAUUUAUAAUUUAAUUCAGGAUAUAGAUACAGUACAACAUGAGGACAUGAGGAUCACCCAUGUAUA | – | – | 25.8 | 19.3
AGCCAGGAUGAGUACCUGAGCGGGAGAAGGUACGAGGGAUCGUCUGGACAUGAGGAUCACCCAUGUAAGGAUAUCCCGCCUAUU | 8.69 | 15 | – | –
AGCCUGAGUCGAGGAUAUUAUGGAUCCUUUAAUACAUGAGGAUCACCCAUGUAAUUAAUUAUACAUGAGAAGGUGACUCAGGCA | – | – | 265 | 25.1
AGCGAACAGGCUAACAUGAGGAUCACCCAUGUGGACUCAUGGUAGGAUAUCGGGAAGGAGGAAACCGAGAAGGGCCGGUGAGCU | – | – | 254 | 62.8
AGCGCGGUCCACUUGGACGCCUACGAGGAUAUCCUGUCACAUGAGGAUCACCCAUGUAGGCACAUGGAGAAGGCGUAGAAAUCA | – | – | 60.9 | 7.22
AGCGGAUAACAGUAGGAUAUGGCCAACGCCACAUGAGGAUCACCCAUGUCGUACCGGCACCUGGACUAGAAGGACUGCCUCCCGC | – | – | 30.8 | 14.5
AGCGUCGGCACAGGAUAUGAGAUGCCGGCAGACAUGAGGAUCACCCAUGUAAGCGAACCAGGCAGUCAGAAGGGUGAUCGACAA | – | – | 56.3 | 21.7
AGCUACGUUUCGUAGCAGCUAGAAAAGGAUAUUCAAUUUUUCACAUGAGGAUCACCCAUGUAUGUGAAGAAGGCGCCUAGAAAG | – | – | 50.4 | 35.9
AGCUACGUUUCGUAGCAGCUAGGUGAGGAUAUCCUUAUACAUGAGGAUCACCCAUGUUAGCCAUGGGAGAAGGCGCCUAGAAAG | – | – | 328 | 24.8
AGCUACGUUUCGUAGCAGCUAGGUGAGGAUAUUAAAAUUUUCACAUGAGGAUCACCCAUGUAUGUGAAGAAGGCGCCUAGAAAG | – | – | 53.7 | 7.76
